The nature of series [1]: Cytotoxicity against CRFK cells assessed as decrease in cell viability by MTS assay. The following applies: cat. In kind it is cell-based, Felis catus. The method in brief: (§1)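 Uninfected host cells were exposed to compound. CC50 was taken as the concentration giving a 50% fall in cell viability, measured by a colorimetric formazan-based MTS assay.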
In general terms: Tetrazolium assays rely on reduction of a dye to a coloured formazan, in cell work by metabolically active cells.

Series [2] is described as follows: Cytotoxicity against HEL cells assessed as alteration in cell morphology by MTS assay. The series is classed as cell-based. The following applies: human. The method in brief:
(§2)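 Uninfected host cells (HEL or HeLa) exposed to compounds […]. The minimal cytotoxic concentration (MCC) is the lowest concentration causing a microscopically detectable change in normal cell morphology. CC50 is the concentration giving a 50% fall in cell viability by the colorimetric formazan-based MTS assay.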

The subject of the next series is MDCK. The experiment in a line: Cytotoxicity against MDCK cells assessed as decrease in cell viability upto 100 uM by MTS assay. In kind it is cell-based, Canis lupus familiaris. The following applies: dog.
A short description of series [3]: Cytotoxicity against CRFK cells assessed as decrease in cell viability upto 100 uM by MTS assay. The following applies: cat. The series is classed as cell-based, Felis catus.
In the next series the test system is HEL. The experiment in a line: Cytotoxicity against HEL cells assessed as decrease in cell viability upto 100 uM by MTS assay. In kind it is cell-based. The following applies: human.
Series [4] deals with HeLa. The series can be described thus: Cytotoxicity against human HeLa cells assessed as decrease in cell viability upto 100 uM by MTS assay. In kind it is functional, cell-based. The method, boiled down:
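Uninfected HeLa host cells were tested up to 100 μM. CC50 is the concentration causing a 50% drop in cell viability by colorimetric formazan-based MTS assay. Alternatively, MCC is the minimal concentration giving microscopically detectable alteration of normal cell morphology.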

A further series deals with Vero. The experiment in a line: Cytotoxicity against african green monkey Vero cells assessed as decrease in cell viability upto 100 uM by MTS assay. In kind it is cell-based. The following applies: chlorocebus sabaeus.
A further series concerns Human respirovirus 3. The experiment in a line: Antiviral activity against Parainfluenza 3 virus infected in Vero cells assessed as inhibition of virus-induced cytopathic effect at 100 uM by MTS assay. In kind it is functional, organism-based. The method in brief:
(§3)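 Vero cell monolayers were infected with the virus in cell-based CPE assays. EC50 is the concentration giving 50% inhibition of virus-induced cytopathic effect, scored visually or by MTS formazan colorimetric cell-viability read-out. The highest concentration tested was 100 μM for most compounds and lower for a few.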

The test system of series [5] is Mammalian orthoreovirus 1. The experiment in a line: Antiviral activity against Reovirus1 infected in Vero cells assessed as inhibition of virus-induced cytopathic effect at 100 uM by MTS assay. The series is classed as functional, organism-based. The method, boiled down:
as §3
On the technique in general: Protection from cytopathic effect is a common read-out in antiviral testing.

The test system of the next series is Sindbis virus. The experiment in a line: Antiviral activity against Sindbis virus infected in Vero cells assessed as inhibition of virus-induced cytopathic effect at 100 uM by MTS assay. In kind it is functional, organism-based. The method, boiled down: as §3
Another series concerns Feline coronavirus. The experiment in a line: Antiviral activity against feline coronavirus infected in CRFK cells assessed as inhibition of virus-induced cytopathic effect at 100 uM by MTS assay. The series is classed as functional, organism-based.
A further series deals with Felid alphaherpesvirus 1. The series can be described thus: Antiviral activity against feline herpes virus infected in CRFK cells assessed as inhibition of virus-induced cytopathic effect at 100 uM by MTS assay. In kind it is functional, organism-based.
The test system of a further series is Human alphaherpesvirus 1. The experiment in a line: Antiviral activity against HSV1 virus infected in HEL cells assessed as inhibition of virus-induced cytopathic effect at 100 uM by MTS assay. In kind it is functional, organism-based.
The subject of another series is Human alphaherpesvirus 2. The experiment in a line: Antiviral activity against HSV2 virus infected in HEL cells assessed as inhibition of virus-induced cytopathic effect at 100 uM by MTS assay. The series is classed as functional, organism-based.
The test system of series [6] is Coxsackievirus B4. The experiment in a line: Antiviral activity against Coxsackievirus B4 infected in HeLa cells assessed as inhibition of virus-induced cytopathic effect at 100 uM by MTS assay. In kind it is functional, organism-based. The method, boiled down:
(§4)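 HeLa cells were infected with the virus, and compounds were tested up to 100 μM. EC50 is the concentration that halves virus-induced cytopathic effect, read by visual CPE scoring or by MTS formazan colorimetric viability measurement.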

In series [7] the test system is Respiratory syncytial virus. The series can be described thus: Antiviral activity against respiratory syncytial virus infected in HeLa cells assessed as inhibition of virus-induced cytopathic effect at 100 uM by MTS assay. The series is classed as functional, organism-based. The method, boiled down: as §4
For series [8], the system named is Coxsackievirus B4. The series can be described thus: Antiviral activity against Coxsackievirus B4 infected in Vero cells assessed as inhibition of virus-induced cytopathic effect at 100 uM by MTS assay. The series is classed as functional, organism-based. The method in brief:
as §3

Series [9] relates to Punta Toro virus. The series can be described thus: Antiviral activity against Punta Toro virus infected in Vero cells assessed as inhibition of virus-induced cytopathic effect at 100 uM by MTS assay. In kind it is functional, organism-based. The method, boiled down:
as §3

The nature of series [10]: Cytotoxicity against MDCK cells assessed as alteration in cell morphology by MTS assay. The conditions noted are these: dog. In kind it is cell-based, Canis lupus familiaris. The method in brief: (§5)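 Uninfected host cells were exposed to compound and examined under the microscope. MCC was the minimal compound concentration causing a microscopically detectable change in normal cell morphology.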

Series [11] in a line: Cytotoxicity against MDCK cells assessed as decrease in cell viability by MTS assay. The series is classed as cell-based, Canis lupus familiaris. The following applies: dog. The method in brief:
as §1

For series [12], the system named is Coxsackievirus B4. The experiment in a line: Antiviral activity against Coxsackievirus B4 infected in Vero cells assessed as inhibition of virus-induced cytopathic effect by MTS assay. The conditions noted are these: Enterovirus B. In kind it is functional, organism-based. The method in brief: (§6)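 Vero cell monolayers infected with Coxsackie B4 virus or Punta Toro virus, with test compounds at up to 100 μM. EC50 is the concentration giving 50% inhibition of virus-induced cytopathic effect (CPE), scored visually or from cell viability by the colorimetric formazan-based MTS assay.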

Series [13] has as its system Punta Toro virus. The experiment in a line: Antiviral activity against Punta Toro virus infected in Vero cells assessed as inhibition of virus-induced cytopathic effect by MTS assay. In kind it is functional, organism-based. The method, boiled down: as §6
Series [14] in a line: Cytotoxicity against african green monkey Vero cells assessed as alteration in cell morphology by MTS assay. The series is classed as cell-based. The following applies: chlorocebus sabaeus. The method in brief:
as §5

For series [15], the system named is HeLa. The series can be described thus: Cytotoxicity against human HeLa cells assessed as alteration in cell morphology by MTS assay. In kind it is functional. The method, boiled down:
as §2

Calls of active or inactive are those of the source. The calls are words filed in the database; no cut-off is given here.

For `Nc1nc(O)c2ncn(COC(CO)CO)c2n1` [GANCICLOVIR], the CC50 in series [1] is more than 100 µM. Further, the MCC in series [2] was more than 100 µM.

For the molecule `CC(=O)Nc1ccc(S(=O)(=O)N(CCO)Cn2ccc(=O)[nH]c2=O)cc1`, the Activity result (with MDCK; in series [3]; in the series on HEL; with Vero) was “Not Active” in each case. The result (in the series with HeLa [4]; with Human respirovirus 3; in series [5]; in the series with Sindbis virus; with Feline coronavirus; in the series with Felid alphaherpesvirus 1) was inactive. The outcome (with Human alphaherpesvirus 1; in the series with Human alphaherpesvirus 2; in the series with Coxsackievirus B4 [6]; in [7]; in the series on Coxsackievirus B4 [8]; with Punta Toro virus [9]) was inactive.

`CC(C)(C)C(=O)OCCN(Cn1cc(F)c(=O)[nH]c1=O)S(=O)(=O)c1cccc([N+](=O)[O-])c1`: the MCC in series [10] is not below 100 µM. For the same molecule, the values for the cytotoxic concentration (CC50) in [11] and in series [1] were more than 100 µM and 95 µM, respectively. In addition, the Activity result in the series on HEL is “Not Active”. For the same molecule, the result (with HeLa [4]; in the series on Human respirovirus 3; in series [5]; in the series on Sindbis virus; in the series with Feline coronavirus; in the series with Felid alphaherpesvirus 1) was inactive. Moreover, the result (in the series on Human alphaherpesvirus 1; in the series on Human alphaherpesvirus 2; with Coxsackievirus B4 [6]; in series [7]) was inactive. Besides, the EC50 with Coxsackievirus B4 [12] and in the series with Punta Toro virus [13] was 100 µM throughout.

`Nc1nc2c(ncn2COCCO)c(=O)[nH]1` [ACYCLOVIR]: the MCC in series [2] is more than 250 µM.

As to `Cc1cn(CN(CCOC(=O)C(C)(C)C)S(=O)(=O)c2ccccc2[N+](=O)[O-])c(=O)[nH]c1=O`, the Activity result (in the series with MDCK; in series [3]; with HEL) was “Not Active” in each case. Moreover, the result (in the series on HeLa [4]; with Human respirovirus 3; in [5]; in the series on Sindbis virus; in the series on Feline coronavirus; in the series on Felid alphaherpesvirus 1) was inactive. For the same molecule, the result (in the series on Human alphaherpesvirus 1; with Human alphaherpesvirus 2; with Coxsackievirus B4 [6]; in [7]) was inactive. The 50% effective concentration (EC50) in the series on Coxsackievirus B4 [12] and with Punta Toro virus [13] was 100 µM in each case.

With `CC(C)(C)C(=O)OCCN(Cn1cc(F)c(=O)[nH]c1=O)S(=O)(=O)c1ccc([N+](=O)[O-])cc1`, the MCC in [10] is 20 µM. Besides, the CC50 in series [11] was determined as 69 µM; in series [1] it was 44 µM. In addition, the Activity result in the series with HEL is reported as “Not Active”. Besides, the result (in the series with HeLa [4]; in the series with Human respirovirus 3; in [5]; with Sindbis virus; in the series on Feline coronavirus; with Felid alphaherpesvirus 1) was inactive. In addition, the outcome (in the series with Human alphaherpesvirus 1; in the series on Human alphaherpesvirus 2; in the series on Coxsackievirus B4 [6]; in series [7]; with Coxsackievirus B4 [8]; in the series on Punta Toro virus [9]) was inactive.

For `CC(=O)Nc1ccc(S(=O)(=O)N(CCOC(=O)C(C)(C)C)Cn2cc(C)c(=O)[nH]c2=O)cc1`, the Activity entry (in the series with MDCK; in [3]; in the series with HEL) was “Not Active” in each case. Further, the outcome (in the series on HeLa [4]; in the series with Human respirovirus 3; in series [5]; in the series with Sindbis virus; in the series with Feline coronavirus; in the series on Felid alphaherpesvirus 1) was inactive. Also, the result (in the series on Human alphaherpesvirus 1; in the series with Human alphaherpesvirus 2; in the series on Coxsackievirus B4 [6]; in series [7]; in the series with Coxsackievirus B4 [8]; in the series with Punta Toro virus [9]) was inactive. Also, the MCC in series [14] was 40 µM.

As for `Nc1ncnc2c1ncn2C[C@H](O)CO` [(S)-DHPA], the MCC (in series [14]; in the series on HeLa [15]) was more than 250 µM each time.

Regarding `CC(=O)Nc1ccc(S(=O)(=O)N(CCOC(=O)C(C)(C)C)Cn2ccc(=O)[nH]c2=O)cc1`, the Activity entry (with MDCK; in series [3]; in the series with HEL) was “Not Active” in each case. For the same molecule, the outcome (in the series with HeLa [4]; with Human respirovirus 3; in series [5]; in the series on Sindbis virus; with Feline coronavirus; in the series with Felid alphaherpesvirus 1) was inactive. Also, the result (with Human alphaherpesvirus 1; with Human alphaherpesvirus 2; in the series on Coxsackievirus B4 [6]; in series [7]; in the series with Coxsackievirus B4 [8]; in the series with Punta Toro virus [9]) was inactive. In series [14], the MCC was determined as 40 µM.

Take `NC(=O)c1ncn([C@@H]2O[C@H](CO)[C@@H](O)[C@H]2O)n1` [RIBAVIRIN]: the MCC is 100 µM in series [10], more than 250 µM in [14], more than 250 µM in the series with HeLa [15] and more than 250 µM in series [2]. Further, in [11], the half-maximal cytotoxic concentration (CC50) is more than 100 µM.

With `O=c1[nH]c(=O)n([C@H]2C[C@H](O)[C@@H](CO)O2)cc1/C=C/Br` [BRIVUDINE], the MCC (in series [14]; in the series with HeLa [15]; in series [2]) was more than 250 µM throughout.

Regarding `CC(C)(C)C(=O)OCCN(Cn1cc(F)c(=O)[nH]c1=O)S(=O)(=O)c1ccccc1[N+](=O)[O-]`, the MCC in series [10] worked out at 4 µM. The CC50 is more than 100 µM in [11] and 14 µM in [1]. Further, in the series on HEL, the Activity result is given as “Not Active”. The outcome (with HeLa [4]; in the series on Human respirovirus 3; in series [5]; in the series on Sindbis virus; in the series with Feline coronavirus; with Felid alphaherpesvirus 1) was inactive. The outcome (with Human alphaherpesvirus 1; with Human alphaherpesvirus 2; in the series with Coxsackievirus B4 [6]; in [7]; with Coxsackievirus B4 [8]; with Punta Toro virus [9]) was inactive.

The CC50 is the concentration at which the toxic effect on the cells reaches its halfway point. By EC50 is commonly meant the concentration giving half of the maximal effect.

The values are drawn from ChEMBL document CHEMBL1144203, “Synthesis and antiviral evaluation of acyclic azanucleosides developed from sulfanilamide as a lead structure” (Bioorg Med Chem, 2008).
